Experimental data: ChEMBL document CHEMBL1136700, “Identification of a broad-spectrum azasordarin with improved pharmacokinetic properties” (Bioorg Med Chem Lett, 2003)
In brackets after ≈: the same amount, converted by molar mass.

Assays:
[1] = Total body clearance was determined; type: ADME, organism-based; conditions: in vivo
Outline: (§1)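 Mice dosed iv at 5 mg/kg or orally at 20 mg/kg, n = 3; drug concentrations measured in plasma/serum over time to derive half-life, Cmax, total body clearance, steady-state volume and oral bioavailability.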

[2] = Half life period was measured upon oral administration (20 mg/kg); type: ADME, organism-based; conditions: in vivo; outline: as §1
Aspergillus flavus = assay: Minimum inhibitory concentration (MIC) against Aspergillus flavus after 24 hours; type: functional; conditions: Aspergillus flavus, 24 h; read-out: MIC
Outline: (§2)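 Antifungal susceptibility read visually; MIC taken as lowest drug concentration giving 90–100% inhibition of visible growth relative to drug-free controls, read over 48 h, or after 24 h where footnoted. Organisms: C. parapsilosis, C. albicans, Cryptococcus neoformans, C. glabrata, Aspergillus fumigatus, Aspergillus flavus.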

[3] = Oral bioavailability; type: ADME, organism-based; conditions: eutheria, in vivo; outline: as §1
Candida parapsilosis = assay: Minimum inhibitory concentration (MIC) to Candida parapsilosis after 48 hr; type: functional; conditions: Lodderomyces parapsilosis, 48 h; read-out: MIC; outline: as §2
[4] = Maximum plasma concentration was determined; type: ADME, organism-based; outline: as §1
[5] = Half life period was measured upon intravenous administration (5 mg/kg); type: ADME, organism-based; conditions: in vivo; outline: as §1
Nakaseomyces glabratus = assay: Minimum inhibitory concentration (MIC) to Candida glabrata after 48 hours; type: functional; conditions: Nakaseomyces glabratus, 48 h; read-out: MIC; outline: as §2
Candida albicans = assay: Minimum inhibitory concentration (MIC) to Candida albicans after 48 hr; type: functional; outline: as §2
[6] = Volume of steady state concentration was determined; type: ADME, organism-based; conditions: in vivo; read-out: Vss; outline: as §1
Aspergillus fumigatus = assay: Minimum inhibitory concentration (MIC) to Aspergillus fumigatus after 48 hr; type: functional; conditions: Aspergillus fumigatus, 48 h; read-out: MIC; outline: as §2
Cryptococcus neoformans = assay: Minimum inhibitory concentration against Cryptococcus neoformans after 48 hours; type: functional; outline: as §2

Row | Compound | clearance [1] [mL/min/kg] | half-life [2] [h] | MIC (Aspergillus flavus) [µg/mL] | bioavailability [3] [%] | MIC (Candida parapsilosis) [µg/mL] | Cmax [4] [ng/mL] | half-life [5] [h] | MIC (Nakaseomyces glabratus) [µg/mL] | MIC (Candida albicans) [µg/mL] | Vd [6] [L/kg] | MIC (Aspergillus fumigatus) [µg/mL] | MIC (Cryptococcus neoformans) [µg/mL]
1 | C=C(Cl)CN1C[C@H](OCC23C[C@@H]4[C@H](C)CC[C@H]4C4(C=O)CC2C=C(C(C)C)[C@@]34C(=O)O)OC[C@H]1C(C)C | 20 | 3.1 | 2 (≈ 3.74 µM) | 83 | 2 (≈ 3.74 µM) | 3880 | 1.6 | < 0.06 | < 0.06 | 1.6 | 32 (≈ 59.9 µM) | < 0.06
2 | C=C(C)CN1C[C@H](OCC23C[C@@H]4[C@H](C)CC[C@H]4C4(C=O)CC2C=C(C(C)C)[C@@]34C(=O)O)OC[C@H]1C |  |  | 8 (≈ 16.5 µM) |  | 8 (≈ 16.5 µM) |  |  | 0.125 (≈ 0.257 µM) | < 0.06 |  | > 128 | 0.125 (≈ 0.257 µM)
3 | CC(C)C1=CC2CC3(C=O)[C@@H]4CC[C@@H](C)[C@H]4CC2(CO[C@H]2CN(CC=C(Cl)Cl)[C@H](C)CO2)[C@]13C(=O)O |  |  | > 128 |  | 32 (≈ 59.2 µM) |  |  | < 0.06 | < 0.06 |  | > 128 | 16 (≈ 29.6 µM)
4 | C=C(Cl)CN1C[C@H](OCC23C[C@@H]4[C@H](C)CC[C@H]4C4(C=O)CC2C=C(C(C)C)[C@@]34C(=O)O)O[C@H](C)C1 | 13 |  | 4 (≈ 7.9 µM) |  | 8 (≈ 15.8 µM) |  | 0.44 | 0.125 (≈ 0.247 µM) | < 0.06 | 0.49 | > 128 | > 128
5 | CC(C)=CCN1C[C@H](OCC23C[C@@H]4[C@H](C)CC[C@H]4C4(C=O)CC2C=C(C(C)C)[C@@]34C(=O)O)OC[C@H]1C |  |  | > 128 |  | > 128 |  |  | 8 (≈ 16 µM) | 0.25 (≈ 0.5 µM) |  | > 128 | > 128
6 | C=C(Cl)CN1C[C@H](OCC23C[C@@H]4[C@H](C)CC[C@H]4C4(C=O)CC2C=C(C(C)C)[C@@]34C(=O)O)OC[C@H]1CO |  |  | > 128 |  | 128 (≈ 245 µM) |  |  | 1 (≈ 1.92 µM) | 0.5 (≈ 0.958 µM) |  | > 128 | 2 (≈ 3.83 µM)
7 | CC(C)C1=CC2CC3(C=O)[C@@H]4CC[C@@H](C)[C@H]4CC2(CO[C@H]2CN(c4ccc(Cl)s4)[C@H](C)CO2)[C@]13C(=O)O |  |  | > 128 |  | > 128 |  |  | 0.125 (≈ 0.228 µM) | < 0.06 |  | > 128 | 2 (≈ 3.65 µM)
8 | CC(C)C1=CC2CC3(C=O)[C@@H]4CC[C@@H](C)[C@H]4CC2(CO[C@H]2CN(C4C=CCCC4)[C@H](C)CO2)[C@]13C(=O)O (some centres not stated) |  |  | > 128 |  | > 128 |  |  | 8 (≈ 15.6 µM) | 2 (≈ 3.91 µM) |  | > 128 | > 128

Further lines, results first:

Row | clearance [1] [mL/min/kg] | half-life [2] [h] | MIC (Aspergillus flavus) [µg/mL] | bioavailability [3] [%] | MIC (Candida parapsilosis) [µg/mL] | Cmax [4] [ng/mL] | half-life [5] [h] | MIC (Nakaseomyces glabratus) [µg/mL] | MIC (Candida albicans) [µg/mL] | Vd [6] [L/kg] | MIC (Aspergillus fumigatus) [µg/mL] | MIC (Cryptococcus neoformans) [µg/mL] | Compound
9 |  |  | > 128 |  | 64 (≈ 126 µM) |  |  | 1 (≈ 1.97 µM) | 0.125 (≈ 0.246 µM) |  | > 128 | 64 (≈ 126 µM) | CC(C)C1=CC2CC3(C=O)[C@@H]4CC[C@@H](C)[C@H]4CC2(CO[C@H]2CN(CC=C(F)F)[C@H](C)CO2)[C@]13C(=O)O
10 |  |  | > 128 |  | > 128 |  |  | 1 (≈ 1.8 µM) | < 0.06 |  | > 128 | 4 (≈ 7.19 µM) | CC(C)C1=CC2CC3(C=O)[C@@H]4CC[C@@H](C)[C@H]4CC2(CO[C@H]2CN(Cc4ccccc4Cl)[C@H](C)CO2)[C@]13C(=O)O
11 |  |  | 0.125 (≈ 0.229 µM) |  | 0.5 (≈ 0.916 µM) |  |  | 0.015 (≈ 0.0275 µM) | < 0.008 |  | 8 (≈ 14.6 µM) | < 0.008 | C=C(Cl)CN1C[C@H](OCC23C[C@@H]4[C@H](C)CC[C@H]4C4(C=O)CC2C=C(C(C)C)[C@@]34C(=O)O)OCC12CCCC2
12 |  |  | > 128 |  | > 128 |  |  | 128 (≈ 239 µM) | 32 (≈ 59.7 µM) |  | > 128 | > 128 | CC(C)C1=CC2CC3(C=O)[C@@H]4CC[C@@H](C)[C@H]4CC2(CO[C@H]2CN(S(=O)(=O)C4CC4)[C@H](C)CO2)[C@]13C(=O)O
13 |  |  | 1 (≈ 1.92 µM) |  | 8 (≈ 15.4 µM) |  |  | 0.25 (≈ 0.481 µM) | < 0.06 |  | 64 (≈ 123 µM) | 0.5 (≈ 0.961 µM) | C=C(Cl)CN1C[C@H](OCC23C[C@@H]4[C@H](C)CC[C@H]4C4(C=O)CC2C=C(C(C)C)[C@@]34C(=O)O)O[C@H](C)[C@H]1C
